Measured values taken from ChEMBL document CHEMBL1137900, “Quinazolinone fungal efflux pump inhibitors. Part 2: In vitro structure-activity relationships of (N-methyl-piperazinyl)-containing derivatives” (Bioorg Med Chem Lett, 2004).
≈ marks a conversion by molar mass, not a printed value.

Key:
Nakaseomyces glabratus [1] = assay: In vitro minimum potentiation concentration to achieve an 8-fold reduction in fluconazole MIC against Candida glabrata strain YEM19 (overexpressing both CgDR1 and CgDR2); type: functional
Method in brief: (§1)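 Checkerboard assay in RPMI 1640 following the NCCLS M27-A broth dilution method. Fluconazole MIC was measured with and without varying concentrations of efflux pump inhibitor. MPC8 is the lowest inhibitor concentration giving an 8-fold reduction in fluconazole MIC. Some analogues were tested only in an abbreviated format: inhibitor concentration varied at fixed fluconazole of 1/8 and 1/32 MIC.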

Candida albicans [2] = assay: In vitro minimum potentiation concentration to achieve an 8-fold reduction in fluconazole MIC against Candida albicans strain YEM15 (overexpressing both CDR1 and CDR2); type: functional; method in brief: as §1
Nakaseomyces glabratus [3] = assay: In vitro concentration to inhibit Candida glabrata CgCDR1 transporter gene over-expressed in Saccharomyces cerevisiae strain Y170; type: functional, organism-based
Method in brief: (§2)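 Yeast strains over-expressing single pumps, inoculum 10^4 cells, incubated at 30 °C in YPD. Inhibitor concentration was varied against one fixed fluconazole concentration. That concentration was the geometric mean of the test strain's fluconazole MIC and that of the parent pump-deleted strain; for YEM172 it was 8 µg/ml.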

Candida albicans [4] = assay: In vitro concentration to inhibit Candida albicans CDR1 transporter gene over-expressed in Saccharomyces cerevisiae strain YEM172; type: functional, organism-based; method in brief: as §2
Candida albicans [5] = assay: In vitro concentration to inhibit Candida albicans CDR2 transporter gene over-expressed in Saccharomyces cerevisiae strain YEM171; type: functional, organism-based; method in brief: as §2
Nakaseomyces glabratus [6] = assay: In vitro concentration to inhibit Candida glabrata CgCDR2 transporter gene over-expressed in Saccharomyces cerevisiae strain Y218; type: functional, organism-based; method in brief: as §2
Saccharomyces cerevisiae [7] = assay: In vitro concentration required to inhibit 80% growth of Saccharomyces cerevisiae strain YEM139 (PDR5 deleted) after 48 h; type: functional
Saccharomyces cerevisiae [8] = assay: In vitro concentration required to inhibit 80% growth of Saccharomyces cerevisiae strain YEM172 (CDR1 over-expressed) after 48 h; type: functional
Saccharomyces cerevisiae [9] = assay: In vitro concentration required to inhibit 80% growth of Saccharomyces cerevisiae strain Y170 (CgCDR1 over-expressed) after 48 h; type: functional
Saccharomyces cerevisiae [10] = assay: In vitro concentration required to inhibit 80% growth of Saccharomyces cerevisiae strain YEM171 (CDR2 over-expressed) after 48 h; type: functional
Candida albicans [11] = assay: In vitro concentration required against Candida albicans strain YEM 15; type: functional
Saccharomyces cerevisiae [12] = assay: In vitro concentration required to inhibit 80% growth of Saccharomyces cerevisiae strain Y218 (CgCDR2 over-expressed) after 48 h; type: functional

Compound | MPC8 (Nakaseomyces glabratus [1]) [µg/mL] | MPC8 (Candida albicans [2]) [µg/mL] | further results
COc1ccc(N(C(=O)Nc2nc3ccccc3s2)C(C)c2nc3ccccc3c(=O)n2N2CCN(C)CC2)c(OC)c1 (stereo not given) | 16 | 2 | –
COc1ccc(N(C(=O)NS(=O)(=O)c2ccc(Cl)cc2)C(C)c2nc3ccccc3c(=O)n2N2CCN(C)CC2)c(OC)c1 (stereo not given) | >32 | >32 | –
COc1cccc(N(C(=O)Nc2ccc(F)cc2)C(C)c2nc3ccccc3c(=O)n2N2CCN(C)CC2)c1 (stereo not given) | >32 | 16 | –
COc1ccc(N(C(=O)Nc2ccc(F)cc2)C(C)c2nc3ccc(OCC(N)=O)cc3c(=O)n2N2CCN(C)CC2)c(OC)c1 (stereo not given) | >32 | >32 | –
CCC(=O)Oc1ccc2nc(C(C)N(C(=O)Nc3ccc(F)cc3)c3ccc(OC)cc3OC)n(N3CCN(C)CC3)c(=O)c2c1 (stereo not given) | 4 | 4 | –
COc1ccc(N(C(=O)Nc2ccc(F)cc2)C(C)c2nc3cc(Cl)ccc3c(=O)n2N2CCN(C)CC2)c(OC)c1 (stereo not given) | 0.5 | 0.12 | –
COc1ccc(N(C(=O)Nc2ccc(F)cc2)C(C)c2nc3ccc(Cl)cc3c(=O)n2N2CCN(C)CC2)c(OC)c1 (stereo not given) | 2 | 0.25 | –
COc1ccc(N(C(=O)Nc2ccc(F)cc2)[C@H](C)c2nc3cc(F)ccc3c(=O)n2N2CCN(C)CC2)c(OC)c1 | >32 | >32 | IC50 (Nakaseomyces glabratus [3]): > 32 µg/mL; IC50 (Candida albicans [4]): > 32 µg/mL; IC50 (Candida albicans [5]): > 32 µg/mL; IC50 (Nakaseomyces glabratus [6]): > 32 µg/mL
CC(c1nc2ccccc2c(=O)n1N1CCN(C)CC1)N(C(=O)Nc1ccc(F)cc1)c1ccc(F)cc1F (stereo not given) | 32 | 8 | –
COc1ccc(N(C(=O)Nc2ccc(F)cc2)C(C)c2nc3ccc(OC)cc3c(=O)n2N2CCN(C)CC2)c(OC)c1 (stereo not given) | 2 | 0.5 | –
COc1ccc(N(C(=O)Nc2ccc(F)cc2)C(C)c2nc3ccccc3c(=O)n2N2CCN(C)CC2)c(OC)c1 (stereo not given) | 4 | 4 | –
COc1ccc(N(C(=O)Nc2ccccc2Cl)C(C)c2nc3ccccc3c(=O)n2N2CCN(C)CC2)c(OC)c1 (stereo not given) | >32 | >32 | –
COc1ccc(N(C(=O)Nc2ccc(F)cc2)C(C)c2nc3ccc(O)cc3c(=O)n2N2CCN(C)CC2)c(OC)c1 (stereo not given) | 1 | 16 | –
Cc1ccc(N(C(=O)Nc2ccc(F)cc2)C(C)c2nc3ccccc3c(=O)n2N2CCN(C)CC2)c(C)c1 (stereo not given) | >32 | 8 | –
COc1ccc(N(C(=O)Nc2ccc(Cl)cc2)C(C)c2nc3ccccc3c(=O)n2N2CCN(C)CC2)c(OC)c1 (stereo not given) | 1 | 2 | –
COc1ccccc1N(C(=O)Nc1ccc(F)cc1)C(C)c1nc2ccccc2c(=O)n1N1CCN(C)CC1 (stereo not given) | >32 | >32 | –
COc1ccc(N(C(=O)Nc2ccc(F)cc2)C(C)c2nc3c(OC)cccc3c(=O)n2N2CCN(C)CC2)c(OC)c1 (stereo not given) | 8 | 8 | –
OC(Cn1cncn1)(Cn1cncn1)c1ccc(F)cc1F [FLUCONAZOLE] | – | – | MIC (Saccharomyces cerevisiae [7]): 0.5 µg/mL (≈ 1.63 µM); MIC (Saccharomyces cerevisiae [8]): 128 µg/mL (≈ 418 µM); MIC (Saccharomyces cerevisiae [9]): 128 µg/mL (≈ 418 µM); MIC (Saccharomyces cerevisiae [10]): 8 µg/mL (≈ 26.1 µM); MIC (Candida albicans [11]): 128 µg/mL (≈ 418 µM); MIC (Saccharomyces cerevisiae [12]): 2 µg/mL (≈ 6.53 µM)
COc1ccc(NC(=O)N(c2ccc(OC)cc2OC)C(C)c2nc3ccccc3c(=O)n2N2CCN(C)CC2)cc1 (stereo not given) | 2 | 16 | –
COc1ccc(N(C(=O)Nc2ccc(F)cc2)C(C)c2nc3ccc(F)cc3c(=O)n2N2CCN(C)CC2)c(OC)c1 (stereo not given) | 2 | 1 | –
COc1ccc(N(C(=O)Nc2ccc(F)cc2)C(C)c2nc3cc(F)c(F)cc3c(=O)n2N2CCN(C)CC2)c(OC)c1 (stereo not given) | 0.5 | 0.12 | –
